# In ChEMBL document CHEMBL1926614, “Substituted thiazoles V. synthesis and antitumor activity of novel thiazolo[2,3-b]quinazoline and pyrido[4,3-d]thiazolo[3,2-a]pyrimidine analogues” (2012):
# Legend:
# Assay type in all cases: functional
# SF-295 = assay: Growth inhibition of human SF295 cells at 10 uM after 48 hrs by coulter counting; details: SF-295, 48 h, read-out: GI
# Procedure, shortened: (§1)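 Single-dose primary screen across the full NCI 60-cell-line panel. Stocks were made in DMSO and diluted in PBS to a final DMSO below 1%. Cultures at 6 × 10⁴ cells/ml were run in duplicate wells alongside PBS/DMSO vehicle controls at 37 °C in humidified 5% CO₂. Data were expressed as percent growth of treated cells.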
# [1] = Growth inhibition of human NCI-322M cells at 10 uM after 48 hrs by coulter counting; details: read-out: GI; procedure, shortened: as §1
# SK-MEL-2 = assay: Growth inhibition of human SK-MEL-2 cells at 10 uM after 48 hrs by coulter counting; details: SK-MEL-2, 48 h, read-out: GI; procedure, shortened: as §1
# A498 = assay: Growth inhibition of human A498 cells at 10 uM after 48 hrs by coulter counting; details: A498, 48 h, read-out: GI; procedure, shortened: as §1
# MDA-MB-435 = assay: Growth inhibition of human MDA-MB-435 cells at 10 uM after 48 hrs by coulter counting; details: MDA-MB-435, 48 h, read-out: GI; procedure, shortened: as §1
# NCI-H522 = assay: Growth inhibition of human NCI-H522 cells at 10 uM after 48 hrs by coulter counting; details: NCI-H522, 48 h, read-out: GI; procedure, shortened: as §1
# 786-0 = assay: Growth inhibition of human 786-0 cells at 10 uM after 48 hrs by coulter counting; details: 786-0, 48 h, read-out: GI; procedure, shortened: as §1
# SF-268 = assay: Growth inhibition of human SF268 cells at 10 uM after 48 hrs by coulter counting; details: SF-268, 48 h, read-out: GI; procedure, shortened: as §1
# HL-60(TB) = assay: Growth inhibition of human HL-60(TB) cells at 10 uM after 48 hrs by coulter counting; details: HL-60, 48 h, read-out: GI
# Procedure, shortened: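 Test compound was dissolved in DMSO and diluted in phosphate-buffered saline to a final DMSO level below 1%. Dilutions were plated in duplicate with cell culture at 6 × 10⁴ cells/ml. Vehicle controls held PBS and DMSO at matching dilutions. Incubation was at 37 °C, humidified, under 5% CO₂. Data were reported as percent growth of treated cells.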
# EKVX = assay: Growth inhibition of human EKVX cells at 10 uM after 48 hrs by coulter counting; details: read-out: GI; procedure, shortened: as §1
# MOLT-4 = assay: Growth inhibition of human MOLT4 cells at 10 uM after 48 hrs by coulter counting; details: MOLT-4, 48 h, read-out: GI; procedure, shortened: as §1
# UACC-62 = assay: Growth inhibition of human UACC62 cells at 10 uM after 48 hrs by coulter counting; details: UACC-62, 48 h, read-out: GI
# Procedure, shortened: (§2)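 Single-dose screen in the NCI 60 human tumor cell line panel (nine subpanels). Compounds dissolved in DMSO and diluted in phosphate buffered saline, keeping final DMSO below 1%. Added in duplicate wells to cells at 6 × 10⁴ cells/ml. Controls held PBS and DMSO at matching dilutions. Incubated at 37 °C, humidified, 5% CO₂. Reported as percent growth of treated cells.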
# KM12 = assay: Growth inhibition of human KM12 cells at 10 uM after 48 hrs by coulter counting; details: KM12, 48 h, read-out: GI; procedure, shortened: as §1
# UO-31 = assay: Growth inhibition of human UO31 cells at 10 uM after 48 hrs by coulter counting; details: UO-31, 48 h, read-out: GI; procedure, shortened: as §2
# A549 = assay: Growth inhibition of human A549 cells at 10 uM after 48 hrs by coulter counting; details: A549, 48 h, read-out: GI; procedure, shortened: as §1
# NCI-H460 = assay: Growth inhibition of human NCI-H460 cells at 10 uM after 48 hrs by coulter counting; details: NCI-H460, 48 h, read-out: GI; procedure, shortened: as §1
# TK-10 = assay: Growth inhibition of human TK10 cells at 10 uM after 48 hrs by coulter counting; details: TK-10, 48 h, read-out: GI; procedure, shortened: as §2
# RPMI-8226 = assay: Growth inhibition of human RPMI8226 cells at 10 uM after 48 hrs by coulter counting; details: RPMI-8226, 48 h, read-out: GI; procedure, shortened: as §1
# K562 = assay: Growth inhibition of human K562 cells at 10 uM after 48 hrs by coulter counting; details: K562, 48 h, read-out: GI; procedure, shortened: as §1
# HOP-62 = assay: Growth inhibition of human HOP62 cells at 10 uM after 48 hrs by coulter counting; details: HOP-62, 48 h, read-out: GI; procedure, shortened: as §1
# U-251 = assay: Growth inhibition of human U251 cells at 10 uM after 48 hrs by coulter counting; details: U-251, 48 h, read-out: GI; procedure, shortened: as §2
# SNB-19 = assay: Growth inhibition of human SNB19 cells at 10 uM after 48 hrs by coulter counting; details: SNB-19, 48 h, read-out: GI; procedure, shortened: as §1
# NCI-H23 = assay: Growth inhibition of human NCI-H23 cells at 10 uM after 48 hrs by coulter counting; details: NCI-H23, 48 h, read-out: GI; procedure, shortened: as §1
# NCI-H226 = assay: Growth inhibition of human NCI-H226 cells at 10 uM after 48 hrs by coulter counting; details: NCI-H226, 48 h, read-out: GI; procedure, shortened: as §1
# SK-MEL-28 = assay: Growth inhibition of human SK-MEL-28 cells at 10 uM after 48 hrs by coulter counting; details: SK-MEL-28, 48 h, read-out: GI; procedure, shortened: as §1
# LOX IMVI = assay: Growth inhibition of human LOXIMVI cells at 10 uM after 48 hrs by coulter counting; details: read-out: GI; procedure, shortened: as §1
# SK-MEL-5 = assay: Growth inhibition of human SK-MEL-5 cells at 10 uM after 48 hrs by coulter counting; details: SK-MEL-5, 48 h, read-out: GI; procedure, shortened: as §1
# CAKI-1 = assay: Growth inhibition of human Caki1 cells at 10 uM after 48 hrs by coulter counting; details: CAKI-1, 48 h, read-out: GI; procedure, shortened: as §1
# T47D = assay: Growth inhibition of human T47D cells at 10 uM after 48 hrs by coulter counting; details: read-out: GI; procedure, shortened: as §2
# DU-145 = assay: Growth inhibition of human DU145 cells at 10 uM after 48 hrs by coulter counting; details: DU-145, 48 h, read-out: GI; procedure, shortened: as §1
# OVCAR-8 = assay: Growth inhibition of human OVCAR8 cells at 10 uM after 48 hrs by coulter counting; details: OVCAR-8, 48 h, read-out: GI; procedure, shortened: as §1
# HCT-15 = assay: Growth inhibition of human HCT15 cells at 10 uM after 48 hrs by coulter counting; details: HCT-15, 48 h, read-out: GI; procedure, shortened: as §1
# CCRF-CEM = assay: Growth inhibition of human CCRF-CEM cells at 10 uM after 48 hrs by coulter counting; details: read-out: GI; procedure, shortened: as §1
# ACHN = assay: Growth inhibition of human ACHN cells at 10 uM after 48 hrs by coulter counting; details: read-out: GI; procedure, shortened: as §1
# M14 = assay: Growth inhibition of human M14 cells at 10 uM after 48 hrs by coulter counting; details: M14, 48 h, read-out: GI; procedure, shortened: as §1
# UACC-257 = assay: Growth inhibition of human UACC257 cells at 10 uM after 48 hrs by coulter counting; details: UACC-257, 48 h, read-out: GI; procedure, shortened: as §2
# HCT-116 = assay: Growth inhibition of human HCT116 cells at 10 uM after 48 hrs by coulter counting; details: HCT-116, 48 h, read-out: GI; procedure, shortened: as §1
# MCF7 = assay: Growth inhibition of human MCF7 cells at 10 uM after 48 hrs by coulter counting; details: MCF7, 48 h, read-out: GI; procedure, shortened: as §1
# SN12C = assay: Growth inhibition of human SN12C cells at 10 uM after 48 hrs by coulter counting; details: read-out: GI; procedure, shortened: as §1
# NCI/ADR-RES = assay: Growth inhibition of human NCI/ADR-RES cells at 10 uM after 48 hrs by coulter counting; details: read-out: GI; procedure, shortened: as §1
# BT-549 = assay: Growth inhibition of human BT549 cells at 10 uM after 48 hrs by coulter counting; details: BT-549, 48 h, read-out: GI; procedure, shortened: as §1
# SNB-75 = assay: Growth inhibition of human SNB75 cells at 10 uM after 48 hrs by coulter counting; details: SNB-75, 48 h, read-out: GI; procedure, shortened: as §1
# HT-29 = assay: Growth inhibition of human HT-29 cells at 10 uM after 48 hrs by coulter counting; details: HT-29, 48 h, read-out: GI; procedure, shortened: as §1
smiles,measurement,setting,value
CCN1CC2=C(N=C3SC=CN3C2c2cccs2)/C(=C/c2cccs2)C1 (stereo not drawn),inhibition of growth at 10 µM,SF-295,> 10%
same,inhibition of growth at 10 µM,[1],> 10%
same,inhibition of growth at 10 µM,SK-MEL-2,> 10%
same,inhibition of growth at 10 µM,A498,21.6%
same,inhibition of growth at 10 µM,MDA-MB-435,> 10%
same,inhibition of growth at 10 µM,NCI-H522,> 10%
same,inhibition of growth at 10 µM,786-0,> 10%
same,inhibition of growth at 10 µM,SF-268,> 10%
same,inhibition of growth at 10 µM,HL-60(TB),> 10%
same,inhibition of growth at 10 µM,EKVX,> 10%
same,inhibition of growth at 10 µM,MOLT-4,> 10%
same,inhibition of growth at 10 µM,UACC-62,> 10%
same,inhibition of growth at 10 µM,KM12,> 10%
same,inhibition of growth at 10 µM,UO-31,26.2%
same,inhibition of growth at 10 µM,A549,> 10%
same,inhibition of growth at 10 µM,NCI-H460,> 10%
same,inhibition of growth at 10 µM,TK-10,> 10%
same,inhibition of growth at 10 µM,RPMI-8226,> 10%
same,inhibition of growth at 10 µM,K562,> 10%
same,inhibition of growth at 10 µM,HOP-62,> 10%
same,inhibition of growth at 10 µM,U-251,> 10%
same,inhibition of growth at 10 µM,SNB-19,> 10%
same,inhibition of growth at 10 µM,NCI-H23,> 10%
same,inhibition of growth at 10 µM,NCI-H226,> 10%
same,inhibition of growth at 10 µM,SK-MEL-28,> 10%
same,inhibition of growth at 10 µM,LOX IMVI,> 10%
same,inhibition of growth at 10 µM,SK-MEL-5,> 10%
same,inhibition of growth at 10 µM,CAKI-1,> 10%
same,inhibition of growth at 10 µM,T47D,11.4%
same,inhibition of growth at 10 µM,DU-145,> 10%
same,inhibition of growth at 10 µM,OVCAR-8,> 10%
same,inhibition of growth at 10 µM,HCT-15,> 10%
same,inhibition of growth at 10 µM,CCRF-CEM,> 10%
same,inhibition of growth at 10 µM,ACHN,> 10%
same,inhibition of growth at 10 µM,M14,> 10%
same,inhibition of growth at 10 µM,UACC-257,> 10%
same,inhibition of growth at 10 µM,HCT-116,> 10%
same,inhibition of growth at 10 µM,MCF7,> 10%
same,inhibition of growth at 10 µM,SN12C,> 10%
same,inhibition of growth at 10 µM,NCI/ADR-RES,> 10%
same,inhibition of growth at 10 µM,BT-549,> 10%
same,inhibition of growth at 10 µM,SNB-75,14.2%
same,inhibition of growth at 10 µM,HT-29,> 10%
